Screens deposited in PubChem BioAssay by several laboratories.
NALP3 yeast inh – NALP3 inflammasome inhibitors in reconstituted yeast, primary screen, luminescence, uHTS; actives 0.39% (n = 330,000); Yeast reconstituted NLRP3/ASC/caspase-1, beta-gal luminescence, 24 h; AID 2825, 2010; inhibition, % at 10 µM;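 active means inhibition of 50% or more; inactive means inhibition below 50%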
MC4R barr agon – MC4R agonists recruiting beta-arrestin, primary screen, cell-based, luminescence, agonist arm of biased-ligand search | Melanocortin receptor 4 (Homo sapiens), P32245 | U2OS MC4R beta-arrestin complementation; percent of melanotan II response, DMSO zero | activation, % at 8.9 µM | actives 0.98% (n = 360,000) | AID 540308, 2011;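 active means activation above a per-plate cutoff, the mean activation of sample wells on that plate plus 3 SD, cut at about 8% in these data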
Target sequence (P32245 whole entry, looked up): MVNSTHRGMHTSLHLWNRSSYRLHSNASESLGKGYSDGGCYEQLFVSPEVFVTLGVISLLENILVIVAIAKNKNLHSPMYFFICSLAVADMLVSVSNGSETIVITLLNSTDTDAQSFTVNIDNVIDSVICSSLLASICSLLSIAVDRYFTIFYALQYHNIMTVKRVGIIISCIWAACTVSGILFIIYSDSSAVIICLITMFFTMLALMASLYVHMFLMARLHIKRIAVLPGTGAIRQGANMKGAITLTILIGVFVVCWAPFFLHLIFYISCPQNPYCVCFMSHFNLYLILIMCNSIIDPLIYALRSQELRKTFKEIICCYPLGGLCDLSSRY
Tb MetRS inh – T. brucei MetRS inhibitors, primary screen, biochemical, luminescence | methionyl-tRNA synthetase (Trypanosoma brucei brucei) | inhibition, % at 11.9 µM | purified T. brucei MetRS, ATP depletion, Kinase-Glo luminescence | actives 0.4% (n = 360,000);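 active means inhibition above a per-plate cutoff of the control wells' mean inhibition plus 3 SD, cut at about 5.5% in these data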
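Material: parasite MetRS enzyme / Replication: singlicate, one well per compound / Signal: luminescence of leftover ATP / Schedule: 2 h aminoacylation at 25 °C after 15 min preincubation / Medium: HEPES-MgCl2-KCl buffer plus DTT, spermine, BSA, pyrophosphatase / Doses: 11.9 µM single point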
A1 inh – caspase 3/7 activation in MEF A1-2A-BIM cells, primary screen, A1 inhibitor project, cell-based, luminescence, HTS; Caspase-Glo 3/7 luminescence, 3 h; percent of clofoctol response, vehicle zero; caspase activation, % (concentration not given with the values); actives 0.066% (n = 330,000); AID 2462, 2010;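 active means over half of replicate activation scores above 10%, or exactly half above 10 with the replicate mean above 10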
MC4R antagonist – MC4R antagonists of cAMP signaling, primary screen, cell-based, TR-FRET, antagonist arm of biased-ligand search | Melanocortin receptor 4 (Homo sapiens), P32245 | MC4R-expressing cells, MTII-stimulated cAMP, LANCE TR-FRET | inhibition, % at 6.5 µM | actives 0.48% (n = 360,000);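 active means inhibition above its plate's cutoff, the mean of tested wells on that plate plus 3 SD, cut at about 29% in these data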
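Assay system: human MC4R-expressing U2OS cells; reagent: Melanotan II stimulation of cells; dosing: 6.5 µM single dose; timing: compound 30 min, challenge 1 h, detection 1 h; signal: TR-FRET cAMP assay; replicates: one well per compound, no replicates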
NALP1 inh – NALP1 inflammasome inhibitors in reconstituted yeast, colorimetric, S. cerevisiae, triplicate retest | S. cerevisiae NALP1/ASC/caspase-1 growth, X-gal OD620, 72 h | inhibition, % at 10 µM | actives 0.61% (n = 280,000) | AID 2071, 2009; in the data active means inhibition mostly above about 24%, no sharp cut-off; inactive means mostly below about 32%
U2OS cAMP counter – nonselective cAMP signaling inhibitors, parental cells, counter-screen for MC4R biased antagonist project, cell-based, TR-FRET, U2OS, forskolin, triplicate; shares compounds with MC4R antagonist; LANCE TR-FRET; inhibition, % at 6.5 µM; actives 26% (n = 1,600); AID 602193, 2012;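 active means mean inhibition over triplicates above the low-control well mean plus 3 SD, set per campaign, cut at about 13% in these data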;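 further: signal is single emission at 671 nm which falls as cellular cAMP rises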
MC4R cAMP antag – MC4R cAMP antagonists, retest, confirmation, cell-based, TR-FRET; shares compounds with MC4R antagonist; MC4R-expressing cells, MTII-stimulated cAMP; inhibition, % at 6.5 µM; actives 27% (n = 1,600); AID 602195, 2012; in the data active means inhibition above about 29%
Numbers stand for hits; - = inactive; . = no result shown; + = active, no number. Most compounds without a hit are left out; they make up all but 2.5% or so of the library.

SMILES	NALP3 yeast inh	MC4R barr agon	Tb MetRS inh	A1 inh	MC4R antagonist	NALP1 inh	U2OS cAMP counter	MC4R cAMP antag
CCCNC(=O)C1(C)CCCN(C(=O)Cc2cccc(OC)c2)C1 (stereo not drawn)	.	-	-	.	-	.	.	.
FC(F)(F)c1cc(-c2ccco2)nc(NCc2ccccc2)n1	-	-	-	-	-	-	.	.
O=[N+]([O-])c1ccc(CNc2ccc(F)cc2)s1	-	-	-	-	-	-	.	.
COC(=O)COc1ccc2c(=O)c(-c3ccccc3)coc2c1	-	-	-	-	44	-	28	52
CSc1nnc(N2C(=O)C(O)=C(C(=O)c3ccc(C)o3)C2c2ccc(C)cc2)s1 (stereo not drawn)	-	-	-	-	+	-	52	88
COc1ccc(S(=O)(=O)N(C)CC(=O)Nc2ccc(C(N)=O)cc2)cc1OC	-	-	-	-	-	-	.	.
O=C(Cc1ccccc1)Nc1cccc(N2C(=O)C=CC2=O)c1	.	-	-	-	54	-	18	34
COc1ccc(CS(=O)(=O)/C(Cl)=C(/Cl)C(=O)Nc2ccc(OC)nc2)cc1	-	-	-	-	44	-	33	37
COCCNC(=S)NN(c1ccccc1)c1ccccc1	-	-	-	-	-	-	.	.
O=C(NCc1ccncc1)c1cc(C(=O)C2CCCCC2)c[nH]1	-	-	-	-	30	-	-	-
O=C(COC(=O)c1ccc2c(=O)n3c(nc2c1)CCC3)Nc1ccc(OC(F)F)cc1	-	-	-	-	30	-	-	-
O=C(O)c1ccc(Cl)c(NC(=O)C2CCN(S(=O)(=O)c3cccs3)CC2)c1	.	-	-	.	-	.	.	.
C[C@H](CO)N1C[C@H](C)[C@H](CN(C)C(=O)NC2CCCCC2)Oc2ncc(Br)cc2C1=O	.	-	-	.	-	.	.	.
CCOC(=O)c1cc(-c2csc(-c3ccc(C(F)(F)F)cc3)n2)on1	-	-	-	-	37	-	-	-
Cc1cccc(CNC(=O)C2CCC(=O)N(CC3CCCCC3)C2)c1 (stereo not drawn)	.	-	-	.	-	.	.	.
COC(=O)c1cc2ccc(OC)cc2c2cc(OC)c(OC)cc12	-	-	-	-	34	.	-	-
CCN(CC)P(=O)(Nc1cccc(C(F)(F)F)c1)c1ccc(N(C)C)cc1NC(=O)c1ccco1 (stereo not drawn)	-	-	-	-	35	-	-	-
COc1ccccc1NC(=O)/C(C#N)=C/c1cccn1C	-	-	-	-	-	.	.	.
COc1cc([N+](=O)[O-])ccc1NC(=S)NC(=O)CC(C)(C)C	-	-	-	-	30	-	-	32
O=C1c2ccccc2C(=O)N1CC(O)COc1ccccc1Cl (stereo not drawn)	-	-	-	-	-	-	.	.
Cc1nnc2n(-c3ccccc3)c(=O)c3c4c(sc3n12)CCCC4	-	-	-	-	29.4	-	-	-
COC(=O)COc1ccc2cc(-c3ccccc3)c(=O)oc2c1	-	-	-	-	40	-	24	56
CC(C)(C)c1ccc2c(c1)OC(C(=O)N/N=C\c1ccc(-c3cccc(C(=O)O)c3)o1)CO2 (stereo not drawn)	-	-	-	-	29	-	-	-
CCOc1ccccc1NC(=O)c1nc(S(=O)(=O)Cc2ccccc2)ncc1Cl	-	-	-	.	33	-	-	-
COc1ccc(NC(=O)COC(=O)C2CC(=O)N(c3ccc(OC(C)C)cc3)C2)cc1 (stereo not drawn)	-	-	-	-	-	-	.	.
SMILES	NALP3 yeast inh	MC4R barr agon	Tb MetRS inh	A1 inh	MC4R antagonist	NALP1 inh	U2OS cAMP counter	MC4R cAMP antag
CCN(C[C@H]1N[C@@](Cc2ccccc2)(C(=O)OC)[C@H]2C(=O)N(C)C(=O)[C@@H]12)C(=O)Nc1ccc(C(F)(F)F)cc1	-	-	-	-	-	.	.	.
C=CCn1c(C)cc(C(=O)COc2ccc(N(C)S(=O)(=O)c3ccc(NC(C)=O)cc3)cc2)c1C	-	-	-	-	40.3	.	-	-
Cc1ccc(C(=O)NCC(=O)OCC(=O)Nc2cc(S(=O)(=O)N3CCOCC3)ccc2C)cc1	-	-	-	-	-	.	.	.
COc1ccc(CC(=O)Nc2cc3oc4ccccc4c3cc2OC)cc1	-	-	-	-	29.4	-	-	-
COc1ccc(CCN2CC(C(=O)NCc3cn(C)nc3C)CCC2=O)cc1 (stereo not drawn)	.	-	-	.	-	.	.	.
CCOc1cc(C(=O)OCC(=O)Nc2c(C)cccc2C)ccc1OCC(=O)N1CCOCC1	-	-	-	-	-	-	.	.
Cc1ccccc1Oc1nc(-c2ccccn2)nc2ccccc12	-	-	-	-	-	-	.	.
O=C(/C(=C/O)N=Nc1ccccc1)c1ccc(Cl)cc1	-	-	-	-	34	26	-	-
Cc1ccc(NC(=O)c2nc(S(=O)(=O)Cc3ccccc3C)ncc2Cl)cc1C	-	-	-	-	32	-	30	-
Cc1ccc(S(=O)(=O)N2CCCCC2)cc1NC(=O)c1cc(F)c(F)c(F)c1F	-	-	-	-	-	.	.	.
CCC1(C)Cc2ccccc2-c2[nH]c(=S)[nH]c(=O)c21 (stereo not drawn)	-	-	-	-	29	-	20	47
COC(=O)c1ccc(CSc2ccccc2NC(=S)Nc2cccc(C(F)(F)F)c2)o1	.	-	-	.	-	.	.	.
CN(C)CC[n+]1ccc(C(=O)c2ccccc2)cc1	-	-	-	-	-	-	.	.
COc1ccc(NCc2cc(=O)[nH]c3ccccc23)cc1	-	-	-	-	-	-	.	.
C[C@@H]1CN([C@H](C)CO)C(=O)c2cc(C#CC3CC3)cnc2O[C@H]1CN(C)S(C)(=O)=O	.	-	-	.	-	.	.	.
OCCC1CN(Cc2ccccn2)CCN1C1CCCC1 (stereo not drawn)	-	-	-	-	37	-	21	-
CCOc1ccc(-c2cc(C(=O)NCc3ccc(F)cc3)[nH]n2)c(C)c1	.	-	-	.	-	.	.	.
